Source: PubChem (several laboratories)
CHOP inh – inhibitors of CHOP induction in ER stress response. CHO-K1 CHOP-promoter luciferase, tunicamycin-induced, 15-18 h. 220,000 tested, 3.8% active. inhibition, % at 10 µM;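 active means compounds that reduced the stress-induced luciferase reporter signal by more than about 70% of percent inhibition, limit read from the data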
M18AAP inhibitor – PfM18AAP enzyme inhibition; 290,000 tested, 1.2% active; recombinant PfM18AAP, H-Glu-NHMec fluorogenic cleavage; AID 1822; inhibition, % at 7.35 µM;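 active means inhibition above the campaign mean inhibition over all tested compounds plus 3 SD, cut at about 28% in these data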
p97 ATPase inh – blocks human p97 ATPase activity; recombinant p97 ATPase, Kinase-Glo ATP luminescence, 3 h; 220,000 tested, 0.42% active; P55072; inhibition, % at 8 µM; in the data active means inhibition above about 15%
Target sequence (P55072 whole entry, looked up): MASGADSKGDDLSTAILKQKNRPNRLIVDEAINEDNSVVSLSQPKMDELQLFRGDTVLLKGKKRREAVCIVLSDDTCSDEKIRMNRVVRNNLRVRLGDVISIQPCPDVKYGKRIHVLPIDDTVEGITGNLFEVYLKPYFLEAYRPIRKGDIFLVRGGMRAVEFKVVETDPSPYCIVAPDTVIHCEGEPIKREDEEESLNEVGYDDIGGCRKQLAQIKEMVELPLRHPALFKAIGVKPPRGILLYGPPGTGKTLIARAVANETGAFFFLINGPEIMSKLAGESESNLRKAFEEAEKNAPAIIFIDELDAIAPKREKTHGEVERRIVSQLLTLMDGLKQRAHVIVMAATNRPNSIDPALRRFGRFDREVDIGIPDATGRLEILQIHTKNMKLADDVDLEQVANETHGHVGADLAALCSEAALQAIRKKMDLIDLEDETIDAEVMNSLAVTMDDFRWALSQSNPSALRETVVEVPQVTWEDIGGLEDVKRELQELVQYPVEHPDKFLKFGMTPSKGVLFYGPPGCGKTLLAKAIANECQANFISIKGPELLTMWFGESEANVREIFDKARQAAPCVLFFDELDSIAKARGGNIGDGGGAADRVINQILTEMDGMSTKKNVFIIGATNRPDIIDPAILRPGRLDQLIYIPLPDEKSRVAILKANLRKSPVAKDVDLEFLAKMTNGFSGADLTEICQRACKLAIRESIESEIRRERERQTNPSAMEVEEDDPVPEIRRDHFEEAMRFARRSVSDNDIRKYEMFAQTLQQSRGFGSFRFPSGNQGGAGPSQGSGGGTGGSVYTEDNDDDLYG
XBP1 UPR activ – activators of adaptive arm of unfolded protein response (XBP1). CHO-XBP1 luciferase reporter, IRE1-XBP1 UPR activation, luminescence; percent of tunicamycin response, DMSO as zero. activation, % at 20 µM. 330,000 tested, 0.33% active. AID 463104;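 active means versus positive control, 20 µM dose yields 30% or more activation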
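Material: CHO cell line with stable XBP1 luciferase reporter; schedule: 16-18 h cell attachment at 37 °C, then 6 h compound exposure; signal: glow luminescence from Steady-Glo reagent; medium: serum-containing F12 medium, 10% FBS; benchmarks: tunicamycin 10 µg/mL and vehicle-only wells; read-out: percent activation relative to tunicamycin reference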
CHOP UPR activ – apoptotic UPR (CHOP) activation; 330,000 tested, 0.34% active; CHO-CHOP luciferase reporter, luminescence; percent of tunicamycin response over DMSO baseline; activation, % at 10 µM; AID 449763;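 active means at 10 µM dose, activation of 40% or more, normalized to positive control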
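Dosing – one dose, 10 µM in 0.5% DMSO · System – CHO-CHOP cells, stable luciferase reporter of PERK-eIF2a-CHOP signalling · Input – 500 cells/well · Control set – tunicamycin 10 µg/mL final as positive, DMSO-only wells as negative · Timing – 6 h compound treatment, 37 °C · Measure – % activation vs tunicamycin · Technique – luminescence read with Steady-Glo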
NS3 helicase inh – HCV NS3 helicase inhibition; NS3 helicase DNA unwinding, Cy5 molecular beacon fluorescence; inhibition, % at 10.9 µM; 290,000 tested, 0.56% active; AID 1800;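 active means inhibition above the mean of all tested compounds plus 3 SD, set per campaign, cut at about 35% in these data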
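Measured by: Cy5 fluorescence, 0 and 60 min reads / Assay system: NS3 helicase fragment of HCV / Control set: low DMSO, high thioflavine S at 110 µM / Times: 1 h reaction at 25 °C, ATP-initiated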
CHOP inh conf – confirmation of CHOP induction inhibitors; shares compounds with CHOP inh; CHO-CHOP promoter luciferase reporter, tunicamycin-induced, luminescence; inhibition, % at 10 µM; 2,100 tested, 45% active;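 active means mean of three repeat readings of reporter signal inhibition above a set limit, cut at about 70% in these data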
Large screens that a line does not name were inactive (follow-up assays come after a bar, where shown). In the library only some 4.5% were active in any assay of this set; here they are far more common.

O=C(Cc1ccccc1)Nc1ccc2c(c1)CCC2	none
COC(=O)C1C/C(=N\NS(=O)(=O)c2ccc(C)cc2)c2ccsc2C1 (centres undefined)	none
O=C(c1cc(COc2cccc(C(F)(F)F)c2)on1)N1C[C@@H]2CCC[C@H]1C2	none (no result: CHOP inh, p97 ATPase inh)
COc1ccc(/C=C/C(=O)O)cc1O	none (no result: CHOP inh, M18AAP inhibitor, p97 ATPase inh, NS3 helicase inh)
COC(=O)Cn1c(=NC(=O)c2nc3ccccc3s2)sc2cc(S(N)(=O)=O)ccc21	CHOP inh 103.6 | CHOP inh conf inactive
Cc1ccccc1NC(=O)C(=Cc1ccc(C(=O)O)cc1)C(=O)Nc1ccccc1C	CHOP inh 103 (no result: XBP1 UPR activ, CHOP UPR activ) | CHOP inh conf inactive
O=C(Nc1ccc2c(c1)OCO2)C1COc2ccccc2O1 (centres undefined)	none
NNC(=O)Cn1c(-c2nonc2N)nc2ccccc21	none
CC(C)(C)c1cc(-c2nc(N)nc(N)n2)cc(C(C)(C)C)c1	CHOP inh 102.9 | CHOP inh conf inactive
Cc1ccc2nc(-c3ccc(SCC(=O)Nc4nnc(C)s4)nc3)[nH]c2c1	CHOP inh 104.8 | CHOP inh conf inactive
CCCCCc1nc2ccccc2c(=O)n1NC(=O)c1c(O)c2cccc3c2n(c1=O)CCC3	none (no result: CHOP inh, XBP1 UPR activ, CHOP UPR activ)
COc1ccc(NC(=S)NC(NC(=O)/C=C/c2ccccc2)C(Cl)(Cl)Cl)cc1 (centres undefined)	CHOP inh 107 | CHOP inh conf 122
O=c1c2ccccc2[nH]c(=S)n1CCCN1CCC(Cc2ccccc2)CC1	none (no result: CHOP inh, p97 ATPase inh)
CNC(=O)/C(C#N)=C/c1ccc(-c2ccccc2[N+](=O)[O-])o1	none
COc1cccc(C(c2c(C)[nH]n(-c3ccccc3)c2=O)c2c(C)[nH]n(-c3ccccc3)c2=O)c1O	none (no result: CHOP inh, M18AAP inhibitor, p97 ATPase inh, NS3 helicase inh)
CC(CCc1ccccc1)NC(=O)c1ccc(NC(=O)c2cccc(Br)c2)cc1 (centres undefined)	none
CC1=C(C)/C(=N\OS(=O)(=O)c2ccc(C)cc2)C=CC1=O	CHOP inh 108 (no result: XBP1 UPR activ, CHOP UPR activ) | CHOP inh conf 104
O=C1CC(c2ccco2)CC(O)=C1C=Nc1ccccc1-c1ccccc1 (centres undefined)	CHOP inh 104 | CHOP inh conf 95
O=C(Nc1ccccc1)c1nn(-c2cccc(C(F)(F)F)c2)ccc1=O	none
CCCC(=O)NC(Nc1cc(C(F)(F)F)ccc1Cl)C(Cl)(Cl)Cl (centres undefined)	CHOP inh 96.6 | CHOP inh conf inactive
CC(C)Cn1c([N+](=O)[O-])nc2c1c(=O)[nH]c(=O)n2C	none
COc1ccc(-c2n[nH]c(C)c2-c2cnn(-c3ccccc3)c2)c(O)c1	none
CCCN(CC(=O)Nc1ccccc1C)C(=O)c1ccc2c(c1)S(=O)(=O)N=C1CCCCCN12	none (no result: CHOP inh, M18AAP inhibitor, p97 ATPase inh, NS3 helicase inh)
CCC(C)c1ccc(NC(=S)NCc2ccccc2OC)cc1 (centres undefined)	CHOP inh 97 (no result: XBP1 UPR activ, CHOP UPR activ) | CHOP inh conf inactive
CC(C)(C)C1CCC(C(=O)OCC(=O)c2ccc[nH]2)CC1 (centres undefined)	CHOP inh 101.1 | CHOP inh conf 100.0
O=C(c1ccco1)N(CCC(c1ccccc1)c1ccco1)Cc1ccc(F)cc1 (centres undefined)	CHOP inh 107.6 | CHOP inh conf inactive
O=C(Nc1ccc(N2CCCCC2)c(S(=O)(=O)Nc2ccccc2Cl)c1)c1cccnc1	none (no result: CHOP inh, M18AAP inhibitor, p97 ATPase inh, NS3 helicase inh)
Cc1ccc(C(=O)N2C(=S)C(c3ccc(F)cc3)=NC23CCN(C)CC3)cc1	CHOP inh 98 | CHOP inh conf inactive
CCCOc1ccc(N2C(=O)CC(SC(=NCC)Nc3cccc(F)c3)C2=O)cc1 (centres undefined)	CHOP inh 105.2 | CHOP inh conf 107.9
Cc1ccc2c(c1)N(CC(=O)NCCCN1CC(C)CC(C)C1)C(=O)c1cccnc1O2 (centres undefined)	none (no result: CHOP inh, p97 ATPase inh)
CCOc1ccc(-c2nnn(CC(=O)NCCc3c[nH]c4ccccc34)n2)cc1	none
COC(=O)/C=C1\OC(c2ccccc2)=CC1=O	CHOP inh 108.3 | CHOP inh conf inactive
Cc1ccc(NC(=O)CCC(=O)N/N=C/c2ccc(O)cc2O)cc1	none (no result: CHOP inh, p97 ATPase inh)
COC(=O)c1cn(Nc2ncc(C(F)(F)F)cc2Cl)c(=O)c2ccccc12	CHOP inh 99 | CHOP inh conf inactive
c1ccc2c(c1)ncn2-c1ccc(-c2ccnc(-c3ccncc3)n2)cc1	CHOP inh 99.2 | CHOP inh conf inactive
NC(=S)N=Nc1c(O)[nH]c2c(Br)cc(Br)cc12	CHOP inh 98.2 | CHOP inh conf inactive
C#CC(=O)N(c1ccc(OC)c(OC)c1)C(C(=O)NC1CCCC1)c1cccs1 (centres undefined)	CHOP inh 109 | CHOP inh conf 122
CCOC(=O)N1CCN(c2nc(C(F)(F)F)nc3c(C)cc(C)cc23)CC1	none
O=C(CSc1ccccc1)Nc1nnc(COc2ccc(Cl)cc2)s1	none
Cc1ccc(-c2nc3ccccc3s2)cc1NC(=O)c1cc(-n2cnnc2)ccc1Cl	CHOP inh 100 | CHOP inh conf inactive
COc1ccc(CN2CCCC(C(=O)Nc3cccc(-n4cccn4)c3)C2)c(F)c1 (centres undefined)	none (no result: CHOP inh, p97 ATPase inh)
COC(=O)c1ccc2c(c1)C(C)(C)C(/C=C/c1ccccc1O)=[N+]2C	CHOP inh 108 | CHOP inh conf 120
COc1ccc(Oc2cn[nH]c2-c2ccc(OCC(=O)NN)cc2O)cc1	none (no result: CHOP inh, p97 ATPase inh)
COc1ccc(-c2nc3nc(N)nn3cc2C)cc1F	none
O=C(Cc1csc(Nc2nc(=S)[nH]c3ccccc23)n1)N1CCN(c2cccc(C(F)(F)F)c2)CC1	CHOP inh 107 | CHOP inh conf inactive
COc1ccccc1CNC(=O)c1cc2c(=O)[nH]c3ccccc3c2n1C	none
Cc1nn(-c2ccccc2)c(/N=C/c2ccc(O)cc2)c1-c1ccccc1	CHOP inh 104 | CHOP inh conf inactive
COc1ccc(OC)c(CCNC(=O)CCCc2nnc3n(C)c(=O)c4sccc4n23)c1	none (no result: CHOP inh, p97 ATPase inh)
NC(=S)n1[nH]c(-c2ccc([N+](=O)[O-])cc2)c(N=Nc2cccc([N+](=O)[O-])c2)c1=O	CHOP inh 102.0 (no result: XBP1 UPR activ, CHOP UPR activ) | CHOP inh conf 98.4
CC1(C)Oc2ccc3ccc(=O)oc3c2/C(=C/Nc2cccc(O)c2)C1=O	CHOP inh 105.9 | CHOP inh conf inactive
O=C(CCn1c(=O)sc2ccccc21)Nc1nc2ccccc2s1	none
COc1ccc(Cl)cc1NC(=O)CN1CCC(NC(=O)C2CC2)CC1	none (no result: CHOP inh, p97 ATPase inh)
COc1cc2[nH]c(=O)n(CCC(=O)N3CCN(c4cc(Cl)ccc4C)CC3)c(=O)c2cc1OC	CHOP inh 103.6 | CHOP inh conf inactive
Cc1cc(C)c(S(=O)(=O)N2CCCCC2C(=O)O)c(C)c1 (centres undefined)	none
